Assay results: ChEMBL document CHEMBL1145781, “Synthesis and structure-activity relationships of 5-amino-6-fluoro-1-[(1R,2S)-2-fluorocyclopropan-1-yl]-8-methylquinolonecarboxylic acid antibacterials having fluorinated 7-[(3R)-3-(1-aminocyclopropan-1-yl)pyrrolidin-1-yl] substituents” (J Med Chem, 2003)
In brackets after ≈: the same amount, converted by molar mass.

How the values were obtained:
[1] = system: Enterococcus faecalis; test: Antibacterial activity was determined against Enterococcus faecalis ATCC 19433 strain after incubation at 37 degrees C for 18 h; assay type: functional; conditions: ATCC 19433, 18 h
[2] = system: Streptococcus pyogenes; test: Antibacterial activity was determined against Streptococcus pyogenes G-36 strain after incubation at 37 degrees C for 18 h; assay type: functional
[3] = Solubility was determined in water; assay type: physicochemical
[4] = system: Staphylococcus aureus; test: Antibacterial activity was determined against Staphylococcus aureus FDA 209-P strain after incubation at 37 degrees C for 18 h; assay type: functional
[5] = Mortality was determined after 50 mg/kg dose administered intravenously to 5-week old male mice at a speed of 0.2 mL/min counted on day 7 for total 5 mice; assay type: ADME, organism-based; set-up: dose 50 mg/kg, route intravenous; conditions: mouse, in vivo, iv
Procedure, shortened: (§1)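 Male Slc:ddY mice, 5 weeks old. Compound dissolved in 0.1 N NaOH in saline at varied concentrations and given as a single IV injection at 0.2 mL/min, total volume 10 mL/kg body weight. Deaths counted on day 7 and reported as dead/tested.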

[6] = Mortality was determined after 100 mg/kg dose administered intravenously to 5-week old male mice at a speed of 0.2 mL/min counted on day 7 for total 2 mice; assay type: ADME, organism-based; set-up: dose 100 mg/kg, route intravenous; conditions: mouse, in vivo, iv; procedure, shortened: as §1
[7] = Toxicity was determined as presence of micronucleated reticulocytes (MNRET) in blood at 24 and 48 hr after 50 mg/kg dose administered intravenously to 5-week old male mice.; conditions: mouse, in vivo, iv
[8] = system: Klebsiella pneumoniae; test: Antibacterial activity was determined against Klebsiella pneumoniae type II strain after incubation at 37 degrees C for 18 h; assay type: functional
[9] = system: Streptococcus mitis; test: Antibacterial activity was determined against Streptococcus mitis IID685 strain after incubation at 37 degrees C for 18 h; assay type: functional
[10] = system: Staphylococcus epidermidis; test: Antibacterial activity was determined against Staphylococcus epidermis 56500 strain after incubation at 37 degrees C for 18 h; assay type: functional
[11] = Mortality was determined after 150 mg/kg dose administered intravenously to 5-week old male mice at a speed of 0.2 mL/min counted on day 7 for total 2 mice; assay type: ADME, organism-based; set-up: dose 150 mg/kg, route intravenous; conditions: mouse, in vivo, iv; procedure, shortened: as §1
[12] = system: Pseudomonas aeruginosa; test: Antibacterial activity was determined against Pseudomonas aeruginosa PAO1 strain after incubation at 37 degrees C for 18 h; assay type: functional
[13] = system: Escherichia coli; test: Antibacterial activity was determined against Escherichia coli NIHJ strain after incubation at 37 degrees C for 18 h; assay type: functional
[14] = system: Streptococcus pneumoniae; test: Antibacterial activity was determined against Streptococcus pneumoniae J-24 strain after incubation at 37 degrees C for 18 h; assay type: functional
[15] = Half life in serum was determined after intravenous administration to rats (n=4) at dose of 20 mg/kg; assay type: ADME, organism-based; set-up: dose 20 mg/kg, route intravenous; conditions: rat
[16] = system: Staphylococcus aureus; test: Antibacterial activity was determined against clinically isolated Levofloxacin-methicillin resistant Staphylococcus aureus (LVFX-r MRSA) strains (74 strains); assay type: functional
[17] = Lung concentration was determined after 5 min. of intravenous administration to rats (n=4) at dose of 20 mg/kg; assay type: ADME, organism-based; set-up: dose 20 mg/kg, route intravenous; conditions: rat
[18] = Half life in lung was determined after intravenous administration to rats (n=4) at dose of 20 mg/kg; assay type: ADME, organism-based; set-up: dose 20 mg/kg, route intravenous; conditions: rat
[19] = Total concentration in lung was determined after 6 hr of intravenous administration to rats (n=4) at dose of 20 mg/kg; assay type: ADME, organism-based; set-up: time < 6 hr, dose 20 mg/kg, route intravenous; conditions: rat
[20] = Half life in liver was determined after intravenous administration to rats (n=4) at dose of 20 mg/kg; assay type: ADME, organism-based; set-up: dose 20 mg/kg, route intravenous; conditions: rat
[21] = Liver concentration was determined after 5 min. of intravenous administration to rats (n=4) at dose of 20 mg/kg; assay type: ADME, organism-based; set-up: dose 20 mg/kg, route intravenous; conditions: rat
[22] = Mortality was determined after 150 mg/kg dose administered intravenously to 5-week old male mice at a speed of 0.2 mL/min counted on day 7 for total 5 mice; assay type: ADME, organism-based; set-up: dose 150 mg/kg, route intravenous; conditions: mouse, in vivo, iv; procedure, shortened: as §1
[23] = Total concentration in liver was determined after 6 hr of intravenous administration to rats (n=4) at dose of 20 mg/kg; assay type: ADME, organism-based; set-up: time < 6 hr, dose 20 mg/kg, route intravenous; conditions: rat
[24] = system: Streptococcus pneumoniae; test: Antibacterial activity was determined against clinically isolated penicillin resistant Streptococcus pneumoniae (PRSP) strains (50 strains); assay type: functional
[25] = Ratio of total concentration in lung to that of serum after 6 hr of intravenous administration to rats (n=4) at dose of 20 mg/kg; assay type: ADME, organism-based; set-up: dose 20 mg/kg, route intravenous; conditions: rat
[26] = Half life in kidney was determined after intravenous administration to rats (n=4) at dose of 20 mg/kg; assay type: ADME, organism-based; set-up: dose 20 mg/kg, route intravenous; conditions: rat
[27] = Ratio of total concentration in liver to that of serum after 6 hr of intravenous administration to rats (n=4) at dose of 20 mg/kg; assay type: ADME, organism-based; set-up: dose 20 mg/kg, route intravenous; conditions: rat
[28] = Toxicity was determined as presence of micronucleated reticulocytes (MNRET) in blood at 24 and 48 h after 150 mg/kg dose administered intravenously to 5-week old male mice; negative.; assay type: organism-based; set-up: dose 150 mg/kg, route intravenous; conditions: mouse, in vivo, iv
[29] = system: Rattus norvegicus; test: Ratio of total concentration in serum to that of serum after 6 hr of intravenous administration to rats (n=4) at dose of 20 mg/kg; assay type: ADME, organism-based; set-up: dose 20 mg/kg, route intravenous; conditions: in vivo
[30] = Ratio of total concentration in kidney to that of serum after 6 hr of intravenous administration to rats (n=4) at dose of 20 mg/kg; assay type: ADME, organism-based; set-up: dose 20 mg/kg, route intravenous; conditions: rat
[31] = Serum concentration was determined after 5 min. of intravenous administration to rats (n=4) at dose of 20 mg/kg; assay type: ADME, organism-based; set-up: dose 20 mg/kg, route intravenous; conditions: rat
[32] = system: Enterococcus sp.; test: Antibacterial activity was determined against clinically isolated vancomycin-B resistant enterococci (VRE) strains (10 strains); assay type: functional
[33] = Kidney concentration was determined after 5 min. of intravenous administration to rats (n=4) at dose of 20 mg/kg; assay type: ADME, organism-based; set-up: dose 20 mg/kg, route intravenous; conditions: rat
[34] = Total concentration in serum was determined after 6 hr of intravenous administration to rats (n=4) at dose of 20 mg/kg; assay type: ADME, organism-based; set-up: time < 6 hr, dose 20 mg/kg, route intravenous; conditions: rat
[35] = system: Enterococcus sp.; test: Antibacterial activity was determined against clinically isolated vancomycin-A resistant enterococci (VRE) strains (33 strains); assay type: functional
[36] = Total concentration in kidney was determined after 6 hr of intravenous administration to rats (n=4) at dose of 20 mg/kg; assay type: ADME, organism-based; set-up: time < 6 hr, dose 20 mg/kg, route intravenous; conditions: rat

SMILES: Cc1c(N2CC[C@@H]([C@H](C)N)C2)c(F)c(N)c2c(=O)c(C(=O)O)cn([C@@H]3C[C@@H]3F)c12
- MIC [1]: 0.025 µg/mL (≈ 0.0615 µM)
- MIC [2]: ≤ 0.003 µg/mL
- solubility [3]: 95 µg/mL (≈ 234 µM)
- MIC [4]: ≤ 0.003 µg/mL
- Dead [5]: 1
- Dead [6]: 2
- Toxicity [7]: Toxic
- MIC [8]: 0.025 µg/mL (≈ 0.0615 µM)
- MIC [9]: ≤ 0.003 µg/mL
- MIC [10]: ≤ 0.003 µg/mL
- Dead [11]: 2
- MIC [12]: 0.05 µg/mL (≈ 0.123 µM)
- MIC [13]: ≤ 0.003 µg/mL
- MIC [14]: ≤ 0.003 µg/mL

SMILES: Cc1c(N2C[C@@H](F)[C@@H](C3(N)CC3)C2)c(F)c(N)c2c(=O)c(C(=O)O)cn([C@@H]3C[C@@H]3F)c12 [DQ-113]
- MIC [1]: 0.025 µg/mL (≈ 0.0573 µM)
- MIC [2]: ≤ 0.003 µg/mL
- half-life [15]: 1.1 h
- solubility [3]: 291 µg/mL (≈ 667 µM)
- MIC50 [16]: 0.12 µg/mL (≈ 0.275 µM)
- MIC90 [16]: 0.5 µg/mL (≈ 1.15 µM)
- MIC [4]: ≤ 0.003 µg/mL
- concentration at 5 min [17]: 22000 ng/mL
- half-life [18]: 0.9 h
- AUC at 6 h [19]: 37900 ng·h/mL
- half-life [20]: 1.3 h
- concentration at 5 min [21]: 46200 ng/mL
- Dead [22]: 0
- AUC at 6 h [23]: 36000 ng·h/mL
- MIC50 [24]: ≤ 0.008 µg/mL
- MIC90 [24]: 0.015 µg/mL (≈ 0.0344 µM)
- Kp at 6 h [25]: 4.1
- half-life [26]: 1.3 h
- Kp at 6 h [27]: 3.9
- MIC [8]: 0.013 µg/mL (≈ 0.0298 µM)
- Toxicity [28]: Non-toxic
- MIC [9]: ≤ 0.003 µg/mL
- MIC [10]: ≤ 0.003 µg/mL
- Ratio [29]: 1
- Kp at 6 h [30]: 3.7
- concentration at 5 min [31]: 11100 ng/mL
- MIC50 [32]: 0.25 µg/mL (≈ 0.573 µM)
- MIC90 [32]: 0.25 µg/mL (≈ 0.573 µM)
- concentration at 5 min [33]: 33700 ng/mL
- AUC at 6 h [34]: 9300 ng·h/mL
- MIC [12]: 0.39 µg/mL (≈ 0.894 µM)
- MIC50 [35]: 0.25 µg/mL (≈ 0.573 µM)
- MIC90 [35]: 2 µg/mL (≈ 4.58 µM)
- MIC [13]: ≤ 0.003 µg/mL
- AUC at 6 h [36]: 34800 ng·h/mL
- MIC [14]: ≤ 0.003 µg/mL
